ChEMBL document CHEMBL3627681, “Synthesis and biological evaluation of 1,3-diaryl pyrazole derivatives as potential antibacterial and anti-inflammatory agents” (2015)
≈ marks a conversion by molar mass, not a printed value.

tested on: Escherichia coli; test: Ratio of gatifloxacin MIC to compound MIC for Escherichia coli CCARM 1356 after 24 hrs by two-fold serial dilution method; assay type: functional; details: not given

SMILES	Ratio
N=C(N)N/N=C/c1cn(-c2ccc([N+](=O)[O-])cc2[N+](=O)[O-])nc1-c1ccc(Br)cc1	4
N=C(N)N/N=C/c1cn(-c2ccc([N+](=O)[O-])cc2[N+](=O)[O-])nc1-c1cccc(Cl)c1	4

tested on: Staphylococcus aureus; test: Ratio of gatifloxacin MIC to compound MIC for quinolone-resistant Staphylococcus aureus CCARM 3519 after 24 hrs by two-fold serial dilution method; assay type: functional; details: not given

SMILES	Ratio
N=C(N)N/N=C/c1cn(-c2ccc([N+](=O)[O-])cc2[N+](=O)[O-])nc1-c1cccc(Cl)c1	2

tested on: Staphylococcus aureus; test: Antibacterial activity against quinolone-resistant Staphylococcus aureus CCARM 3519 after 24 hrs by two-fold serial dilution method; assay type: functional; details: CCARM 3519, 24 h
Procedure, shortened: (§1)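 Broth microdilution in Mueller-Hinton broth. Bacteria grown to mid-log phase, diluted 1000-fold, and inoculated at 10⁵ CFU/mL. Test compounds in DMSO, final DMSO not above 0.05%, final concentrations 64-0.5 µg/mL. Incubation 24 h at 37 °C, growth read as absorbance at 650 nm. MIC taken as the lowest concentration giving complete growth inhibition. Run three times.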

SMILES	MIC
N=C(N)N/N=C/c1cn(-c2ccc([N+](=O)[O-])cc2[N+](=O)[O-])nc1-c1ccc(Br)cc1	2 µg/mL (≈ 4.23 µM)
N=C(N)N/N=C/c1cn(-c2ccc([N+](=O)[O-])cc2[N+](=O)[O-])nc1-c1cccc(Cl)c1	2 µg/mL (≈ 4.66 µM)

tested on: Staphylococcus aureus; test: Ratio of gatifloxacin MIC to compound MIC for quinolone-resistant Staphylococcus aureus CCARM 3505 after 24 hrs by two-fold serial dilution method; assay type: functional; details: not given

SMILES	Ratio
N=C(N)N/N=C/c1cn(-c2ccc([N+](=O)[O-])cc2[N+](=O)[O-])nc1-c1ccc(Br)cc1	4
N=C(N)N/N=C/c1cn(-c2ccc([N+](=O)[O-])cc2[N+](=O)[O-])nc1-c1cccc(Cl)c1	4

tested on: Mus musculus; test: Antiinflammatory activity in mouse assessed as inhibition of xylene-induced ear edema at 50 mg/kg, ip administered 30 mins before xylene challenge relative to control; assay type: functional; details: not given
Procedure, shortened: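 Mice received compound freshly dissolved in DMSO, 50 mg/kg ip at 0.05 mL/20 g body weight; vehicle controls got DMSO alone. After 30 min, 20 µL xylene was applied to the right ear. After a further 30 min, 7 mm plugs were cut from treated and untreated ears and edema taken as their weight difference. Result is % edema reduction versus vehicle controls.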

SMILES	inhibition in vivo at 50 mg/kg
N=C(N)N/N=C/c1cn(-c2ccc([N+](=O)[O-])cc2[N+](=O)[O-])nc1-c1ccc(Br)cc1	69.6%
N=C(N)N/N=C/c1cn(-c2ccc([N+](=O)[O-])cc2[N+](=O)[O-])nc1-c1cccc(Cl)c1	82.4%

tested on: Staphylococcus aureus; test: Antibacterial activity against methicillin-resistant Staphylococcus aureus CCARM 3506 after 24 hrs by two-fold serial dilution method; assay type: functional; details: CCARM 3506, 24 h; procedure, shortened: as §1

SMILES	MIC
N=C(N)N/N=C/c1cn(-c2ccc([N+](=O)[O-])cc2[N+](=O)[O-])nc1-c1ccc(Br)cc1	1 µg/mL (≈ 2.11 µM)
N=C(N)N/N=C/c1cn(-c2ccc([N+](=O)[O-])cc2[N+](=O)[O-])nc1-c1cccc(Cl)c1	1 µg/mL (≈ 2.33 µM)

tested on: Staphylococcus aureus; test: Antibacterial activity against Staphylococcus aureus 209 after 24 hrs by two-fold serial dilution method; assay type: functional; details: Staphylococcus aureus, 209, 24 h; procedure, shortened: as §1

SMILES	MIC
N=C(N)N/N=C/c1cn(-c2ccc([N+](=O)[O-])cc2[N+](=O)[O-])nc1-c1ccc(Br)cc1	2 µg/mL (≈ 4.23 µM)
N=C(N)N/N=C/c1cn(-c2ccc([N+](=O)[O-])cc2[N+](=O)[O-])nc1-c1cccc(Cl)c1	2 µg/mL (≈ 4.66 µM)

tested on: Pseudomonas aeruginosa; test: Antibacterial activity against Pseudomonas aeruginosa 2004 after 24 hrs by two-fold serial dilution method; assay type: functional; details: Pseudomonas aeruginosa, 2004, 24 h
Procedure, shortened: (§2)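 Broth microdilution in Mueller-Hinton broth over final concentrations of 64–0.5. Bacteria were grown to mid-log phase and diluted 1000-fold, then inoculated at 10⁵ CFU/mL. Compounds were dissolved in DMSO, with final DMSO at most 0.05%. Plates were incubated 24 h at 37 °C and growth read as absorbance at 650 nm. MIC is the concentration giving complete growth inhibition. Three independent runs.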

SMILES	MIC
N=C(N)N/N=C/c1cn(-c2ccc([N+](=O)[O-])cc2[N+](=O)[O-])nc1-c1ccc(Br)cc1	> 64 µg/mL
N=C(N)N/N=C/c1cn(-c2ccc([N+](=O)[O-])cc2[N+](=O)[O-])nc1-c1cccc(Cl)c1	> 64 µg/mL

tested on: Staphylococcus aureus; test: Antibacterial activity against methicillin-resistant Staphylococcus aureus CCARM 3167 after 24 hrs by two-fold serial dilution method; assay type: functional; details: CCARM 3167, 24 h; procedure, shortened: as §1

SMILES	MIC
N=C(N)N/N=C/c1cn(-c2ccc([N+](=O)[O-])cc2[N+](=O)[O-])nc1-c1ccc(Br)cc1	2 µg/mL (≈ 4.23 µM)
N=C(N)N/N=C/c1cn(-c2ccc([N+](=O)[O-])cc2[N+](=O)[O-])nc1-c1cccc(Cl)c1	2 µg/mL (≈ 4.66 µM)

tested on: Escherichia coli; test: Antibacterial activity against Escherichia coli CCARM 1356 after 24 hrs by two-fold serial dilution method; assay type: functional; details: CCARM 1356, 24 h; procedure, shortened: as §2

SMILES	MIC
N=C(N)N/N=C/c1cn(-c2ccc([N+](=O)[O-])cc2[N+](=O)[O-])nc1-c1ccc(Br)cc1	4 µg/mL (≈ 8.45 µM)
N=C(N)N/N=C/c1cn(-c2ccc([N+](=O)[O-])cc2[N+](=O)[O-])nc1-c1cccc(Cl)c1	4 µg/mL (≈ 9.33 µM)

tested on: Staphylococcus aureus; test: Antibacterial activity against Staphylococcus aureus RN4220 after 24 hrs by two-fold serial dilution method; assay type: functional; details: RN4220, 24 h; procedure, shortened: as §1

SMILES	MIC
N=C(N)N/N=C/c1cn(-c2ccc([N+](=O)[O-])cc2[N+](=O)[O-])nc1-c1ccc(Br)cc1	2 µg/mL (≈ 4.23 µM)
N=C(N)N/N=C/c1cn(-c2ccc([N+](=O)[O-])cc2[N+](=O)[O-])nc1-c1cccc(Cl)c1	1 µg/mL (≈ 2.33 µM)

tested on: Staphylococcus aureus; test: Antibacterial activity against quinolone-resistant Staphylococcus aureus CCARM 3505 after 24 hrs by two-fold serial dilution method; assay type: functional; details: CCARM 3505, 24 h; procedure, shortened: as §1

SMILES	MIC
N=C(N)N/N=C/c1cn(-c2ccc([N+](=O)[O-])cc2[N+](=O)[O-])nc1-c1ccc(Br)cc1	2 µg/mL (≈ 4.23 µM)
N=C(N)N/N=C/c1cn(-c2ccc([N+](=O)[O-])cc2[N+](=O)[O-])nc1-c1cccc(Cl)c1	2 µg/mL (≈ 4.66 µM)

tested on: Staphylococcus aureus; test: Ratio of norfloxacin MIC to compound MIC for methicillin-resistant Staphylococcus aureus CCARM 3506 after 24 hrs by two-fold serial dilution method; assay type: functional; details: not given

SMILES	Ratio
N=C(N)N/N=C/c1cn(-c2ccc([N+](=O)[O-])cc2[N+](=O)[O-])nc1-c1cccc(Cl)c1	4

tested on: Streptococcus mutans; test: Antibacterial activity against Streptococcus mutans 3065 after 24 hrs by two-fold serial dilution method; assay type: functional; details: Streptococcus mutans, 3065, 24 h; procedure, shortened: as §2

SMILES	MIC
N=C(N)N/N=C/c1cn(-c2ccc([N+](=O)[O-])cc2[N+](=O)[O-])nc1-c1ccc(Br)cc1	2 µg/mL (≈ 4.23 µM)
N=C(N)N/N=C/c1cn(-c2ccc([N+](=O)[O-])cc2[N+](=O)[O-])nc1-c1cccc(Cl)c1	4 µg/mL (≈ 9.33 µM)

tested on: Staphylococcus aureus; test: Ratio of moxifloxacin MIC to compound MIC for quinolone-resistant Staphylococcus aureus CCARM 3519 after 24 hrs by two-fold serial dilution method; assay type: functional; details: not given

SMILES	Ratio
N=C(N)N/N=C/c1cn(-c2ccc([N+](=O)[O-])cc2[N+](=O)[O-])nc1-c1ccc(Br)cc1	2
N=C(N)N/N=C/c1cn(-c2ccc([N+](=O)[O-])cc2[N+](=O)[O-])nc1-c1cccc(Cl)c1	2

tested on: Candida albicans; test: Antifungal activity against Candida albicans 7535 by two-fold serial dilution method; assay type: functional; details: not given

SMILES	MIC
N=C(N)N/N=C/c1cn(-c2ccc([N+](=O)[O-])cc2[N+](=O)[O-])nc1-c1ccc(Br)cc1	1 µg/mL (≈ 2.11 µM)
N=C(N)N/N=C/c1cn(-c2ccc([N+](=O)[O-])cc2[N+](=O)[O-])nc1-c1cccc(Cl)c1	1 µg/mL (≈ 2.33 µM)

tested on: Salmonella typhimurium; test: Antibacterial activity against Salmonella typhimurium 2421 after 24 hrs by two-fold serial dilution method; assay type: functional, Salmonella enterica subsp. enterica serovar Typhimurium; details: Salmonella enterica, 2421, 24 h; procedure, shortened: as §2

SMILES	MIC
N=C(N)N/N=C/c1cn(-c2ccc([N+](=O)[O-])cc2[N+](=O)[O-])nc1-c1ccc(Br)cc1	4 µg/mL (≈ 8.45 µM)
N=C(N)N/N=C/c1cn(-c2ccc([N+](=O)[O-])cc2[N+](=O)[O-])nc1-c1cccc(Cl)c1	4 µg/mL (≈ 9.33 µM)

tested on: Staphylococcus aureus; test: Antibacterial activity against Staphylococcus aureus 503 after 24 hrs by two-fold serial dilution method; assay type: functional; details: Staphylococcus aureus, 503, 24 h; procedure, shortened: as §1

SMILES	MIC
N=C(N)N/N=C/c1cn(-c2ccc([N+](=O)[O-])cc2[N+](=O)[O-])nc1-c1ccc(Br)cc1	2 µg/mL (≈ 4.23 µM)
N=C(N)N/N=C/c1cn(-c2ccc([N+](=O)[O-])cc2[N+](=O)[O-])nc1-c1cccc(Cl)c1	2 µg/mL (≈ 4.66 µM)

tested on: Staphylococcus aureus; test: Ratio of oxacillin MIC to compound MIC for methicillin-resistant Staphylococcus aureus CCARM 3506 after 24 hrs by two-fold serial dilution method; assay type: functional; details: not given

SMILES	Ratio
N=C(N)N/N=C/c1cn(-c2ccc([N+](=O)[O-])cc2[N+](=O)[O-])nc1-c1ccc(Br)cc1	64
N=C(N)N/N=C/c1cn(-c2ccc([N+](=O)[O-])cc2[N+](=O)[O-])nc1-c1cccc(Cl)c1	64

tested on: Pseudomonas aeruginosa; test: Antibacterial activity against Pseudomonas aeruginosa 2742 after 24 hrs by two-fold serial dilution method; assay type: functional; details: Pseudomonas aeruginosa, 2742, 24 h; procedure, shortened: as §2

SMILES	MIC
N=C(N)N/N=C/c1cn(-c2ccc([N+](=O)[O-])cc2[N+](=O)[O-])nc1-c1ccc(Br)cc1	> 64 µg/mL
N=C(N)N/N=C/c1cn(-c2ccc([N+](=O)[O-])cc2[N+](=O)[O-])nc1-c1cccc(Cl)c1	> 64 µg/mL

tested on: Staphylococcus aureus; test: Ratio of moxifloxacin MIC to compound MIC for quinolone-resistant Staphylococcus aureus CCARM 3505 after 24 hrs by two-fold serial dilution method; assay type: functional; details: not given

SMILES	Ratio
N=C(N)N/N=C/c1cn(-c2ccc([N+](=O)[O-])cc2[N+](=O)[O-])nc1-c1cccc(Cl)c1	2

tested on: Escherichia coli; test: Antibacterial activity against Escherichia coli KCTC 1924 after 24 hrs by two-fold serial dilution method; assay type: functional; details: KCTC 1924, 24 h; procedure, shortened: as §2

SMILES	MIC
N=C(N)N/N=C/c1cn(-c2ccc([N+](=O)[O-])cc2[N+](=O)[O-])nc1-c1ccc(Br)cc1	2 µg/mL (≈ 4.23 µM)
N=C(N)N/N=C/c1cn(-c2ccc([N+](=O)[O-])cc2[N+](=O)[O-])nc1-c1cccc(Cl)c1	2 µg/mL (≈ 4.66 µM)
